Records with an inconclusive call do not appear.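 The calls were made as follows, unless noted: active = viability increase at or above a cutoff of the median across tested compounds plus 3 SD (cut at about 8.5% in these data, passing the limit was not always enough); inconclusive = some gains above the cutoff, reason not given; inactive = the rest.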
How the values were obtained:
[1] = S. cerevisiae growth inhibition in permissive medium (OD615), pilot counter-assay for S. cerevisiae lifespan shortening project, permissive growth control (AID 705;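 active = growth inhibition above 25% in both replicates, a cutoff set 3 SD above the mean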); settings: OD615, 24 h, at 10 µM, hits give high values
Outline: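 System: Engineered DeaD yeast | Buffer or medium: SC raffinose/galactose permissive medium | Incubation: Cells pre-grown 4 h, then 24 h compound exposure, 30 °C humidified | Measured by: Absorbance (optical density) at 615 nm | Read-out: Reduction in yeast growth (OD615)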

[2] = S. cerevisiae growth inhibition in restrictive medium, OD615, pilot screen, restrictive growth control, yeast lifespan reduction project (AID 706;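 active = growth inhibition above a set limit, 3 SD over mean compound inhibition, in both replicates, cut at about 43% in these data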;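 also: modified DeaD lifespan yeast strain shifted to restrictive glucose medium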); settings: OD615, 48 h, at 10 µM, hits give high values
Outline: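 Material: modified S. cerevisiae; Medium: glucose-based CSMM-D restrictive medium; Compound dosing: one concentration, 10 µM final, 0.25% DMSO; Incubation: 48 h compound exposure at 30 °C; Measured by: OD615.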

[3] = doxorubicin toxicity protection in MRP-1 cells – H69AR cells, CellTiter-Glo, duplicate, MRP-1 activator project, pilot screen (AID 807); settings: H69AR viability with doxorubicin, CellTiter-Glo luminescence; at 10 µM; hits give high values;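 also: compound pretreatment 18-22 h then 72 h combined with doxorubicin; 0% = doxorubicin alone and 100% = vehicle without doxorubicin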
[4] = viability of HCT116 without oncogenic beta-catenin – human colon tumor cells, pilot screen (AID 823;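 active = cell viability at or below a set limit in both duplicate runs, the limit being the all-compound median minus 4 SD, cut at about 23% in these data, passing the limit was not always enough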;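 also: 0% = wells killed by 20 µM Hyamine and 100% = untreated DMSO cell wells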); settings: HCT116 beta-catenin knockout viability, CellTiter-Glo, 60 h; at 10 µM; hits give low values
[5] = viability of PTEN-null HCT116 cells – cell-based, HCT116 clonal line, CellTiter-Glo, pilot screen (AID 824;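 active = viability at or below 27.92% in each of two runs, the all-compound median minus 4 SD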;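 also: 0% = 20 µM Hyamine control and 100% = vehicle cell control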); settings: HCT116 PTEN-deleted viability, 60 h, at 10 µM, hits give low values
[6] = RAM pathway blockade in budding yeast – dse1pr::URA3 reporter, 5-FOA selection, pilot screen (AID 869;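 active = inhibition over a set limit, the all-compound mean plus 3 SD, in both replicate runs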;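 also: 0% = DMSO wells with no growth and 100% = 10 µM 1-NA-PP1 with full growth; RAM network block rescues cells from 5-FOA so hits raise OD615 growth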); settings: S. cerevisiae dse1pr::URA3 5-FOA growth, OD615, 2 d; at 10 µM; hits give high values; strain carries analog-sensitive mutant Cbk1 kinase
[7] = RAM signaling pathway blockade in yeast – S. cerevisiae, Pdr1DBD-CYC8 efflux-inhibited sensitized strain, primary screen (AID 1298;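 active = RAM network inhibition above 8.4% in each of two replicates, 3 SD over the compound average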;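 also: 0% = DMSO untreated cells without growth and 100% = 10 µM 1-NA-PP1 full growth; higher means more yeast growth rescued from 5-FOA killing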); settings: S. cerevisiae cbk1-as DSE1-URA3 strain, 5-FOA growth OD615, 2 d; at 50 µM; hits give high values

CC1(C)CC(=O)c2sc(NC(=O)C3CC3)nc2C1
inactive: growth inhibition [1] -1.12% | growth inhibition [2] -10.6% | viability increase [3] 1.37% | viability [4] 104% | viability [5] 106% | inhibition [6] 1.47% | RAM network inhibition [7] 1.56%

COCCN(C(=O)Nc1ccccc1)C(C)c1cccnc1 (stereo unspecified)
inactive: growth inhibition [1] 9.6% | growth inhibition [2] -1.42% | viability increase [3] -2.41% | viability [4] 93.5% | viability [5] 97.5% | inhibition [6] 1.54% | RAM network inhibition [7] -1.08%

CC(=O)C(Sc1ccc2nnc(-c3ccc(F)cc3)n2n1)C(C)=O
inactive: growth inhibition [1] 2.49% | growth inhibition [2] 26.7% | viability increase [3] -3.38% | viability [4] 91% | viability [5] 86.3% | inhibition [6] -0.355% | RAM network inhibition [7] 7.13%

COc1ccc(-c2csc(N3CCN(C(=O)c4ccco4)CC3)n2)cc1
inactive: growth inhibition [1] -13% | growth inhibition [2] 19% | viability increase [3] 2.74% | viability [4] 98.5% | viability [5] 85.1% | inhibition [6] 0.95% | RAM network inhibition [7] 2.04%

COc1cccc(C(=O)Nc2ccc3nc(N4CCOCC4)cc(C)c3c2)c1
inactive: growth inhibition [1] -7.63% | growth inhibition [2] 0.38% | viability increase [3] -6.58% | viability [4] 95.7% | viability [5] 85.9% | inhibition [6] 0.845% | RAM network inhibition [7] 2.45%

Cc1ccc(C(=O)NCc2ccco2)cc1S(=O)(=O)N1CCCCC1
inactive: growth inhibition [1] -11.6% | growth inhibition [2] -5.65% | viability increase [3] -5.21% | viability [4] 82.9% | viability [5] 85.5% | inhibition [6] 3% | RAM network inhibition [7] 6.81%

CCC(=O)c1ccc(N2CCN(C(=O)COc3ccc(F)cc3)CC2)c(F)c1
inactive: growth inhibition [1] -5.39% | growth inhibition [2] -3.45% | viability increase [3] -2.21% | viability [4] 73.7% | viability [5] 82.5% | inhibition [6] 1.71% | RAM network inhibition [7] 5.92%

O=C(NCCN1C(=O)C2C3C=CC(C3)C2C1=O)Nc1ccccc1 (stereo unspecified)
inactive: growth inhibition [1] -8.45% | growth inhibition [2] 1.35% | viability increase [3] 0.28% | viability [4] 102% | viability [5] 93.2% | inhibition [6] 0.71% | RAM network inhibition [7] -0.05%

Cc1csc2nc(CNS(=O)(=O)c3ccc4c(c3)CCCC4)cn12
inactive: growth inhibition [1] -17.5% | growth inhibition [2] 0.8% | viability increase [3] -0.44% | viability [4] 101% | viability [5] 93.2% | inhibition [6] 1.17% | RAM network inhibition [7] 0.48%

O=C(CCCOc1ccccc1)n1nnc2ccccc21
inactive: growth inhibition [1] -10.8% | growth inhibition [2] -9.88% | viability increase [3] -1.21% | viability [4] 98.9% | viability [5] 100% | inhibition [6] 0.75% | RAM network inhibition [7] 0.05%

CCSc1nnc(Cn2c(=O)sc3ccccc32)n1C
inactive: growth inhibition [1] -8.03% | growth inhibition [2] 5.23% | viability increase [3] -0.33% | viability [4] 95.7% | viability [5] 96.2% | inhibition [6] 0.71% | RAM network inhibition [7] -0.45%

CCOC(=O)C1CCCN(C(=O)C2CCCN(S(=O)(=O)c3ccc4c(c3)oc(=O)n4C)C2)C1 (stereo unspecified)
inactive: growth inhibition [1] -4.01% | growth inhibition [2] -0.98% | viability increase [3] 0.99% | viability [4] 92.2% | viability [5] 94.5% | inhibition [6] 0.445% | RAM network inhibition [7] -0.53%

CCOC(=O)C1CCN(c2c(N3CCN(Cc4ccccc4)CC3)c(=O)c2=O)CC1
inactive: growth inhibition [1] -4.1% | growth inhibition [2] -4.49% | viability increase [3] -0.78% | viability [4] 90.5% | viability [5] 86.3% | inhibition [6] 1.52% | RAM network inhibition [7] 6.15%

COC(=O)c1ccc(C2c3c(oc4cc(C)c(C)cc4c3=O)C(=O)N2CCCN(C)C)cc1 (stereo unspecified)
inactive: growth inhibition [1] -7.92% | growth inhibition [2] -7.88% | viability increase [3] -2.2% | viability [4] 93.8% | viability [5] 87.7% | inhibition [6] 0.34% | RAM network inhibition [7] 3.78%

CCOC(=O)c1cnc2ccc(C(=O)OC)cc2c1NCCN1CCOCC1
inactive: growth inhibition [1] -6.57% | growth inhibition [2] -2.95% | viability increase [3] -4.73% | viability [4] 86.6% | viability [5] 92.1% | inhibition [6] 2.41% | RAM network inhibition [7] 2.6%

CC1=CS/C(=C(/C#N)C(=O)N2CCOCC2)N1c1ccccc1
inactive: growth inhibition [1] -2.33% | growth inhibition [2] 1.7% | viability increase [3] -1.17% | viability [4] 94.2% | viability [5] 94.7% | inhibition [6] 0.255% | RAM network inhibition [7] 0.92%

O=S(=O)(c1cccc(-c2nnc(-c3cccnc3)o2)c1)N1CCCCC1
inactive: growth inhibition [1] 1.58% | growth inhibition [2] -5.17% | viability increase [3] -3.4% | viability [4] 86.9% | viability [5] 84.7% | inhibition [6] 1.22% | RAM network inhibition [7] 2.99%

COc1cc2c(cc1OC)C(C(=O)NC1CC1)C1c3ccccc3CCN1C2=O (stereo unspecified)
inactive: growth inhibition [1] -17.8% | growth inhibition [2] -13.4% | viability increase [3] -1.28% | viability [4] 95.8% | viability [5] 97.3% | inhibition [6] 0.58% | RAM network inhibition [7] 0.1%
